Bioassay records as filed in PubChem.
MPTP inh: permeability transition pore inhibition; inhibition, % at 10 µM; 360,000 compounds, 1.4% hits; isolated mouse mitochondria, Ca2+ swelling absorbance, 30 min;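 active = inhibition of 50% or more, scaled per plate between neutral and stimulator controls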;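 note: 0% = DMSO wells given calcium and 100% = 1 mM EGTA wells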
SKN-1 block: C. elegans SKN-1 inhibition | C. elegans VP596 Pgst-4::GFP/RFP ratio, acrylamide-induced, 24 h | inhibition, % at 21.8 µM | 360,000 compounds, 0.49% hits | AID 624304;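 active = interference check ratio from 0.5 to 1.5 plus GFP to RFP signal ratio inhibition reaching or exceeding a fixed threshold, cut at about 30% in these data, passing the limit was not always enough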
MT1-MMP act inh: blocks activation of human MT1-MMP | AID 651647 | 360,000 compounds, 0.061% hits | HT1080 RFP-PRO-GFP cells, GFP/RFP ratio fluorescence, overnight; percent of plate control window, DMSO zero | P50281 | GFP/RFP ratio change, % at 20 µM;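 active = GFP/RFP ratio change of at least 30% with cell ATP level not reduced by more than half and red fluorescence within 50% of control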
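Test system: HT1080 cells expressing an RFP-PRO-GFP fluorescent reporter construct / Compound dosing: single-point 20 µM compound, 1% DMSO / Schedule: cells overnight before dosing, compound overnight, 37 °C, 5% CO2 / Evaluation: GFP/RFP fluorescence ratio / Control set: DMSO and RFP-L50D-GFP cell wells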
ATG4B inh: blocks human ATG4B protease cleavage of LC3 substrate; Q9Y4P1; ATG4B cleavage of LC3-PLA2, NBD-HPC fluorescence, 1 h; inhibition, % at 8.33 µM; 340,000 compounds, 0.51% hits; AID 504462; in the data active = inhibition above about 40%
Target sequence (Q9Y4P1 whole entry, looked up): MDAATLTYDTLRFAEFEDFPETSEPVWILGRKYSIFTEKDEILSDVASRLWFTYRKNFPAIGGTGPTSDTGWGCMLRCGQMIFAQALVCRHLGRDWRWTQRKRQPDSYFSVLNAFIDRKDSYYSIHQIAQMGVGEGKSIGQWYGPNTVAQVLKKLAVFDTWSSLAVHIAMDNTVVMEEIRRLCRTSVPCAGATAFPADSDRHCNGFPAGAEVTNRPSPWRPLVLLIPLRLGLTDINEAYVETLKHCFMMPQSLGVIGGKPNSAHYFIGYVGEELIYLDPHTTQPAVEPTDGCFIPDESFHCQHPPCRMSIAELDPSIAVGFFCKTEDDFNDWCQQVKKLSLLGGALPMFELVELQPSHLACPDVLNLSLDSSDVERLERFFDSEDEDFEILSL
MPTP counter: mitochondrial membrane potential, counter-screen; AID 624504; isolated mitochondria, Rhodamine 123 fluorescence; 5,000 compounds, 78% hits; shares compounds with MPTP inh; inhibition, % at 10 µM; in the data active = inhibition above about 22%;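 note: 0% = DMSO vehicle and 100% = positive control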
MPTP abs DR: MPTP inhibition, dose response swelling confirmation; shares compounds with MPTP inh; isolated mitochondria swelling, absorbance; IC50, µM; 780 compounds, 58% hits; in the data active = IC50 below about 20 µM
MPTP cs DR: MPTP inhibitor counter-screen activity, dose response | shares compounds with MPTP inh | isolated mitochondria counterscreen, fluorescence read-out | IC50, µM | 780 compounds, 49% hits | AID 651564; in the data active = IC50 below about 80 µM
Active calls of the source: *. Compounds with a hit are over-represented: about 2.3% of the library has one in this group of screens.

Results for c1ccc(CNc2nc(NCc3ccccc3)c3sccc3n2)cc1 ?
MPTP inh: 91.3*; SKN-1 block: -5.7; MT1-MMP act inh: -1.5; MPTP counter: 103.7*

How did COc1cccc(/C(C)=N/Nc2ccc(S(=O)(=O)N3CCCCC3)cn2)c1 do in these assays?
MPTP inh: -0.4; SKN-1 block: 7.9; MT1-MMP act inh: 2.2; ATG4B inh: -5.8

Results for O=C1c2ccccc2C(=O)N1CC(O)COc1cccc2ccccc12 (stereo unspecified) ?
MPTP inh: -0.2; SKN-1 block: 21.7; MT1-MMP act inh: 3.0

Results for CCOc1ccc(C(=O)OCC(=O)N(Cc2ccccc2)Cc2ccccc2)cc1OC ?
MPTP inh: -0.5; SKN-1 block: 4.7; MT1-MMP act inh: 5.1; ATG4B inh: 39.3

What do the screens show for `Clc1ccc(-c2nnc(SCc3nc(-c4ccccc4)no3)o2)cc1`?
MPTP inh: 0.4; SKN-1 block: 15.4; MT1-MMP act inh: 0.8; ATG4B inh: -5.2

Results for Cc1ccc(Nc2cc(C)c3c(O)cccc3n2)cc1C ?
MPTP inh: 72.5*; SKN-1 block: 17.1; MT1-MMP act inh: -0.4; ATG4B inh: 7.0; MPTP counter: 54.1*

Results for Cc1cccc(OCC(=O)Nc2nc3ccc([N+](=O)[O-])cc3s2)c1C ?
MPTP inh: 68.9*; SKN-1 block: -2.9; MT1-MMP act inh: 3.1; ATG4B inh: 9.6; MPTP counter: 83.0*

What do the screens show for `COc1cccc(NC(=O)Nc2ccccc2SC)c1`?
MPTP inh: 7.4; SKN-1 block: -3.2; MT1-MMP act inh: 5.3; ATG4B inh: 4.8

What do the screens show for `S=C(NCc1ccco1)Nc1cc(Cl)c(Cl)cc1Cl`?
MPTP inh: 88.3*; SKN-1 block: 1.7; MT1-MMP act inh: -0.5; ATG4B inh: 7.5; MPTP counter: 85.0*

What do the screens show for `O=C(C[C@@H]1C[C@@H]2c3cc(NS(=O)(=O)c4ccc(F)cc4)ccc3O[C@@H]2[C@@H](CO)O1)NC1CCCCC1`?
MPTP inh: -1.5; SKN-1 block: 7.3; MT1-MMP act inh: 0.5

How did Cc1nnc(SCC(=O)c2ccc(Br)cc2)s1 do in these assays?
MPTP inh: -0.6; SKN-1 block: -5.8; MT1-MMP act inh: -2.3; ATG4B inh: -2.0

How did C=CC(=O)Nc1cccc(Oc2ccnc(Nc3ccc(N4CCN(C)CC4)cc3)n2)c1 do in these assays?
MPTP inh: -0.1; SKN-1 block: -3.7; MT1-MMP act inh: -24.4; ATG4B inh: -2.9

How did O=C(Nc1ccc(F)cc1)Nc1ccccc1NS(=O)(=O)c1cccs1 do in these assays?
MPTP inh: 81.3*; SKN-1 block: -2.5; MT1-MMP act inh: 2.7; ATG4B inh: 1.9; MPTP counter: 86.2*

How did O=C(Nc1ccncc1)c1ccc(Cl)c(S(=O)(=O)N2CCc3ccccc32)c1 do in these assays?
MPTP inh: 57.7*; SKN-1 block: -15.4; MT1-MMP act inh: 11.5; ATG4B inh: -17.0; MPTP counter: 91.3*

How did Cc1nc(Cl)c(C(=O)NC(=O)Nc2cccc(C(F)(F)F)c2)c(C)c1[N+](=O)[O-] do in these assays?
MPTP inh: 97.3*; SKN-1 block: 17.4; MT1-MMP act inh: -12.2; ATG4B inh: -5.8; MPTP counter: 89.5*

How did Cc1ccccc1NC(=S)NNc1ncc(C(F)(F)F)cc1Cl do in these assays?
MPTP inh: 0.8; SKN-1 block: 1.6; MT1-MMP act inh: 9.6; ATG4B inh: -5.2

Results for CCOC(=O)CC(=O)Nc1ccc(C)cc1 ?
MPTP inh: 1.7; SKN-1 block: 9.9; MT1-MMP act inh: 5.3; ATG4B inh: -6.2

Results for O=C(NC1CCCC1)C(c1ccccn1)N(C(=O)c1csnn1)c1ccccc1F (stereo unspecified) ?
MPTP inh: 1.1; SKN-1 block: 8.5; MT1-MMP act inh: -1.5; ATG4B inh: -6.0
